Measurements taken from ChEMBL document CHEMBL1150166, “Cytotoxic 3,20-epoxy-ent-kaurane diterpenoids from Isodon eriocalyx var. laxiflora” (J Nat Prod, 2002).
≈ marks a conversion by molar mass, not a printed value.

How the values were obtained:
A549 = assay: Cytotoxicity against human A549 cells after 72 hrs by SRB assay; conditions: A549, 72 h
T-24 = assay: Cytotoxicity against human T24 cells after 72 hrs by SRB assay; conditions: T-24, 72 h
K562 = assay: Cytotoxicity against human K562 cells after 48 hrs by MTT assay; format: functional, cell-based; conditions: K562, 48 h
In short: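 Log-phase K562 cells (5 × 10⁴ cells/mL) were exposed in quadruplicate to 10⁻⁴ to 10⁻⁸ g/L drug for 48 h at 37 °C under 5% CO₂. MTT (5 mg/mL) was then added for 4 h, and formazan was dissolved in 10% SDS/5% isobutanol/HCl for 12 h at room temperature. OD was read at 570 and 630 nm. Controls were saline or DMSO, with cisplatin as the positive control.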

Row | Compound | IC50 (A549) [µg/mL] | IC50 (T-24) [µg/mL] | IC50 (K562) [µg/mL]
1 | C=C1C(=O)[C@]23C[C@H]1CC[C@H]2[C@]12CO[C@H](CC1=O)C(C)(C)[C@H]2[C@H](O)C3=O [LAXIFLORIN J] | 49.1 (≈ 142 µM) | 0.314 (≈ 0.912 µM) | 0.473 (≈ 1.37 µM)
2 | CC1(C)[C@H]2[C@H](O)C(=O)[C@@]34C[C@@H](CC[C@H]3[C@@]23CO[C@@H]1CC3=O)[C@@H](CO)C4=O [LAXIFLORIN K] |  | 1750 (≈ 4840 µM) | 11.9 (≈ 32.8 µM)
3 | C=C1[C@@H](OC(C)=O)[C@]23C[C@@]1(O)CC[C@H]2[C@]12CO[C@H](CC1=O)C(C)(C)[C@H]2[C@H](O)C3=O [LAXIFLORIN M] |  |  | 219 (≈ 541 µM)
4 | C=C1[C@@H]2CC[C@@H]3[C@](C2)(C(=O)[C@@H](O)[C@@H]2C(C)(C)[C@H]4CC(=O)[C@@]32CO4)[C@@H]1O [LAXILORIN L] | 24.7 (≈ 71.2 µM) | 5.16 (≈ 14.9 µM) | 1.13 (≈ 3.25 µM)
5 | C=C1C(=O)[C@]23C[C@H]1CC[C@H]2[C@]12CO[C@H](CC1=O)C(C)(C)C2=C(O)C3=O [MAOECRYSTAL P] | 69.5 (≈ 203 µM) | 0.0512 (≈ 0.15 µM) | 0.132 (≈ 0.386 µM)
